≈ marks a conversion by molar mass, not a printed value. Calls of active or inactive are those of the source. The rule behind the calls is not given here.
Legend:
Staphylococcus aureus [1] = assay: Antibacterial activity against Staphylococcus aureus ATCC 25923 assessed as inhibition of visible bacterial growth incubated for 18 to 20 hrs by CLSI method; format: functional; conditions: time 18-20 hrs
Procedure, shortened: (§1)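 CLSI broth microdilution. Strains grown aerobically overnight on tryptic soy agar at 37 °C, adjusted to 0.5 McFarland and diluted in cation-adjusted Mueller–Hinton broth to about 5×10^5 CFU/mL. Compounds and control drugs serially diluted across the plate. Incubated aerobically at 37 °C for 18-20 h. MIC is the lowest concentration with no visible growth.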

Staphylococcus aureus [2] = assay: Antibacterial activity against methicillin-resistant Staphylococcus aureus ATCC 33592 assessed as inhibition of visible bacterial growth incubated for 18 to 20 hrs by CLSI method; format: functional; conditions: time 18-20 hrs; procedure, shortened: as §1
Staphylococcus aureus [3] = assay: Antibacterial activity against methicillin-sensitive Staphylococcus aureus ATCC 6538 assessed as inhibition of visible bacterial growth incubated for 18 to 20 hrs by CLSI method; format: functional; conditions: time 18-20 hrs; procedure, shortened: as §1
Staphylococcus aureus [4] = assay: Antibacterial activity against methicillin-sensitive Staphylococcus aureus NRS 107 assessed as inhibition of visible bacterial growth incubated for 18 to 20 hrs by CLSI method; format: functional; conditions: time 18-20 hrs; procedure, shortened: as §1
Staphylococcus aureus [5] = assay: Antibacterial activity against methicillin-resistant Staphylococcus aureus NRS 119 assessed as inhibition of visible bacterial growth incubated for 18 to 20 hrs by CLSI method; format: functional; conditions: time 18-20 hrs; procedure, shortened: as §1
Staphylococcus aureus [6] = assay: Antibacterial activity against methicillin-resistant Staphylococcus aureus NRS382 assessed as inhibition of visible bacterial growth incubated for 18 to 20 hrs by CLSI method; format: functional; conditions: time 18-20 hrs; procedure, shortened: as §1
Staphylococcus aureus [7] = assay: Antibacterial activity against methicillin-resistant Staphylococcus aureus NRS383 assessed as inhibition of visible bacterial growth incubated for 18 to 20 hrs by CLSI method; format: functional; conditions: time 18-20 hrs; procedure, shortened: as §1
Staphylococcus aureus [8] = assay: Antibacterial activity against methicillin-resistant Staphylococcus aureus NRS384 assessed as inhibition of visible bacterial growth incubated for 18 to 20 hrs by CLSI method; format: functional; conditions: time 18-20 hrs; procedure, shortened: as §1
Staphylococcus aureus [9] = assay: Antibacterial activity against methicillin-resistant Staphylococcus aureus NRS123 assessed as inhibition of visible bacterial growth incubated for 18 to 20 hrs by CLSI method; format: functional; conditions: time 18-20 hrs; procedure, shortened: as §1
Staphylococcus aureus [10] = assay: Antibacterial activity against methicillin-resistant Staphylococcus aureus NRS385 assessed as inhibition of visible bacterial growth incubated for 18 to 20 hrs by CLSI method; format: functional; conditions: time 18-20 hrs; procedure, shortened: as §1
Staphylococcus aureus [11] = assay: Antibacterial activity against methicillin-resistant Staphylococcus aureus NRS386 assessed as inhibition of visible bacterial growth incubated for 18 to 20 hrs by CLSI method; format: functional; conditions: time 18-20 hrs; procedure, shortened: as §1
Staphylococcus aureus [12] = assay: Antibacterial activity against methicillin-resistant Staphylococcus aureus NRS387 assessed as inhibition of visible bacterial growth incubated for 18 to 20 hrs by CLSI method; format: functional; conditions: time 18-20 hrs; procedure, shortened: as §1
Staphylococcus aureus [13] = assay: Antibacterial activity against vancomycin-resistant Staphylococcus aureus 10 assessed as inhibition of visible bacterial growth incubated for 18 to 20 hrs by CLSI method; format: functional; conditions: time 18-20 hrs; procedure, shortened: as §1
Staphylococcus aureus [14] = assay: Antibacterial activity against vancomycin-resistant Staphylococcus aureus 12 assessed as inhibition of visible bacterial growth incubated for 18 to 20 hrs by CLSI method; format: functional; conditions: time 18-20 hrs; procedure, shortened: as §1
[15] = test system: Staphylococcus epidermidis; assay: Antibacterial activity against Staphylococcus epidermidis NRS101 assessed as inhibition of visible bacterial growth incubated for 18 to 20 hrs by CLSI method; format: functional; conditions: time 18-20 hrs
Procedure, shortened: (§2)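 Broth microdilution per CLSI. Strains grown aerobically overnight on TSA at 37 °C, suspended to 0.5 McFarland, diluted in CAMHB to about 5×10^5 CFU/mL. Agents serially diluted across plate; aerobic incubation 37 °C for 18-20 h. MIC = lowest concentration completely preventing visible growth.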

Listeria monocytogenes = assay: Antibacterial activity against Listeria monocytogenes ATCC 19111 assessed as inhibition of visible bacterial growth incubated for 18 to 20 hrs by CLSI method; format: functional; conditions: time 18-20 hrs; procedure, shortened: as §2
Staphylococcus aureus [16] = assay: Bactericidal activity against methicillin-resistant Staphylococcus aureus ATCC 33592 assessed as reduction in bacterial growth incubated for 18 hrs by CLSI method; format: functional
Staphylococcus aureus [17] = assay: Antibacterial activity against methicillin-resistant Staphylococcus aureus ATCC 33592 assessed as reduction in bacterial count at 3 x MIC incubated upto 24 hrs by time kill analysis; format: functional; conditions: time hrs <=24
Procedure, shortened: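 Time-kill assay. […] Samples taken at 0, 2, 4, 8, 12 and 24 h, serially diluted in PBS and plated on tryptic soy agar. Viable CFU/mL counted after 18-20 h at 37 °C.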

Staphylococcus aureus [18] = assay: Antibacterial activity against methicillin-resistant Staphylococcus aureus NRS483 assessed as inhibition of visible bacterial growth incubated for 18 to 20 hrs by CLSI method; format: functional; conditions: time 18-20 hrs; procedure, shortened: as §1
Staphylococcus aureus [19] = assay: Antibacterial activity against methicillin-resistant Staphylococcus aureus NRS484 assessed as inhibition of visible bacterial growth incubated for 18 to 20 hrs by CLSI method; format: functional; conditions: time 18-20 hrs; procedure, shortened: as §1
Streptococcus pneumoniae [20] = assay: Antibacterial activity against cephalosporin-resistant Streptococcus pneumoniae ATCC 51916 assessed as inhibition of visible bacterial growth incubated for 18 to 20 hrs by CLSI method; format: functional; conditions: time 18-20 hrs; procedure, shortened: as §1
Streptococcus pneumoniae [21] = assay: Antibacterial activity against […] Streptococcus pneumoniae ATCC 700677 assessed as inhibition of visible bacterial growth incubated for 18 to 20 hrs by CLSI method; format: functional; conditions: time 18-20 hrs; procedure, shortened: as §1
Enterococcus faecalis [22] = assay: Antibacterial activity against vancomycin- resistant Enterococcus faecalis ATCC 51299 assessed as inhibition of visible bacterial growth incubated for 18 to 20 hrs by CLSI method; format: functional; conditions: time 18-20 hrs; procedure, shortened: as §1
Enterococcus faecalis [23] = assay: Antibacterial activity against vancomycin- resistant Enterococcus faecalis ATCC 700221 assessed as inhibition of visible bacterial growth incubated for 18 to 20 hrs by CLSI method; format: functional; conditions: time 18-20 hrs; procedure, shortened: as §1
Escherichia coli = assay: Antibacterial activity against Escherichia coli ATCC 25404 assessed as inhibition of visible bacterial growth at 16 ug/ml incubated for 18 to 20 hrs by CLSI method; format: functional, organism-based; conditions: B ATCC 25404, dose 16.0 µg/ml, time 18-20 hrs; procedure, shortened: as §1
Pseudomonas aeruginosa = assay: Antibacterial activity against Pseudomonas aeruginosa ATCC 27853 assessed as inhibition of visible bacterial growth at 16 ug/ml incubated for 18 to 20 hrs by CLSI method; format: functional, organism-based; conditions: dose 16.0 µg/ml, time 18-20 hrs; procedure, shortened: as §1
Acinetobacter baumannii = assay: Antibacterial activity against Acinetobacter baumannii ATCC 19606 RW4 assessed as inhibition of visible bacterial growth at 16 ug/ml incubated for 18 to 20 hrs by CLSI method; format: functional, organism-based; conditions: ATCC 19606 = CIP 70.34 = JCM 6841 RW4, dose 16.0 µg/ml, time 18-20 hrs; procedure, shortened: as §1
Caco-2 = assay: Cytotoxicity against human Caco2 cells assessed as reduction in cell viability at 128 ug/ml incubated for 2 hrs by MTS assay; format: cell-based; conditions: caco-2, 2 h, dose 128 µg/ml
[24] = Hemolytic activity in human RBC at 128 ug/ml incubated for 60 mins relative to control; format: ADME, cell-based, Erythrocyte; conditions: red blood cells (erythrocytes), dose 128 µg/ml, read-out: Activity
Procedure, shortened: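 Single-donor human erythrocytes as a 5% v/v suspension in PBS. Compounds serially diluted in PBS, in triplicate, and incubated with RBCs at 37 °C for 60 min. PBS served as the negative control and Triton-X as the positive control. Samples spun at 4,000 rpm for 5 min and supernatant absorbance read at 540 nm. Percent hemolysis = 100×(sample−negative)/(positive−negative).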

Staphylococcus aureus [25] = assay: Synergistic antibacterial activity against methicillin-resistant Staphylococcus aureus ATCC 33592 assessed as fractional inhibitory concentration index in presence of linezolid by checkerboard assay; format: functional
Staphylococcus aureus [26] = assay: Synergistic antibacterial activity against methicillin-resistant Staphylococcus aureus ATCC 33592 assessed as fractional inhibitory concentration index in presence of methicillin by checkerboard assay; format: functional
Staphylococcus aureus [27] = assay: Synergistic antibacterial activity against methicillin-resistant Staphylococcus aureus ATCC 33592 assessed as fractional inhibitory concentration index in presence of daptomycin by checkerboard assay; format: functional
Staphylococcus aureus [28] = assay: Synergistic antibacterial activity against methicillin-resistant Staphylococcus aureus ATCC 33592 assessed as fractional inhibitory concentration index in presence of Vancomycin; format: functional
Staphylococcus aureus [29] = assay: Bacteriostatic activity against methicillin-resistant Staphylococcus aureus ATCC 33592 assessed as reduction in bacterial growth incubated for 18 hrs by CLSI method; format: functional
J774 = assay: Cytotoxicity against mouse J774 cells assessed as reduction in cell viability at 32 ug/ml incubated for 24 hrs by MTS assay; format: cell-based; conditions: j774, 24 h, dose 32 µg/ml

Row | SMILES | MIC (Staphylococcus aureus [1]) [µg/mL] | MIC (Staphylococcus aureus [2]) [µg/mL] | MIC (Staphylococcus aureus [3]) [µg/mL] | MIC (Staphylococcus aureus [4]) [µg/mL] | MIC (Staphylococcus aureus [5]) [µg/mL] | MIC (Staphylococcus aureus [6]) [µg/mL] | MIC (Staphylococcus aureus [7]) [µg/mL] | MIC (Staphylococcus aureus [8]) [µg/mL] | MIC (Staphylococcus aureus [9]) [µg/mL] | MIC (Staphylococcus aureus [10]) [µg/mL] | MIC (Staphylococcus aureus [11]) [µg/mL] | MIC (Staphylococcus aureus [12]) [µg/mL] | MIC (Staphylococcus aureus [13]) [µg/mL] | MIC (Staphylococcus aureus [14]) [µg/mL] | MIC [15] [µg/mL] | MIC (Listeria monocytogenes) [µg/mL] | Activity (Staphylococcus aureus [17]) [log10CFU/ml] | also measured
1 | O=C(Nc1nnc(-c2cccs2)o1)c1ccc(C(F)(F)F)cn1 | 64 (≈ 188 µM) | 32 (≈ 94 µM) | – | – | – | – | – | – | – | – | – | – | – | – | – | – | – | –
2 | O=C(Nc1nnc(-c2cccs2)o1)c1ccc(SC(F)F)cc1 | 4 (≈ 11.3 µM) | 4 (≈ 11.3 µM) | – | – | – | – | – | – | – | – | – | – | – | – | – | – | – | –
3 | CC(=O)NC[C@H]1CN(c2ccc(N3CCOCC3)c(F)c2)C(=O)O1 [LINEZOLID] | – | – | 0.5 (≈ 1.48 µM) | 0.5 (≈ 1.48 µM) | > 64 | 1 (≈ 2.96 µM) | 1 (≈ 2.96 µM) | 1 (≈ 2.96 µM) | 1 (≈ 2.96 µM) | 1 (≈ 2.96 µM) | 1 (≈ 2.96 µM) | 1 (≈ 2.96 µM) | > 64 | > 64 | 1 (≈ 2.96 µM) | 0.5 (≈ 1.48 µM) | 1.7 | MBC (Staphylococcus aureus [16]): > 128 µg/mL
4 | O=C(Nc1nnc(-c2cccs2)o1)c1ccc(OC(F)(F)F)cc1 | 1 (≈ 2.81 µM) | 1 (≈ 2.81 µM) | 1 (≈ 2.81 µM) | 1 (≈ 2.81 µM) | 1 (≈ 2.81 µM) | 1 (≈ 2.81 µM) | 2 (≈ 5.63 µM) | 0.5 (≈ 1.41 µM) | 1 (≈ 2.81 µM) | 2 (≈ 5.63 µM) | 1 (≈ 2.81 µM) | 2 (≈ 5.63 µM) | 1 (≈ 2.81 µM) | 1 (≈ 2.81 µM) | 0.5 (≈ 1.41 µM) | 2 (≈ 5.63 µM) | 0.69 | MIC (Staphylococcus aureus [18]): 1 µg/mL (≈ 2.81 µM); MIC (Staphylococcus aureus [19]): 0.5 µg/mL (≈ 1.41 µM); MIC (Streptococcus pneumoniae [20]): 2 µg/mL (≈ 5.63 µM); MIC (Streptococcus pneumoniae [21]): 1 µg/mL (≈ 2.81 µM); MIC (Enterococcus faecalis [22]): 8 µg/mL (≈ 22.5 µM); MIC (Enterococcus faecalis [23]): 4 µg/mL (≈ 11.3 µM); inhibition (Escherichia coli): inactive; inhibition (Pseudomonas aeruginosa): inactive; inhibition (Acinetobacter baumannii): inactive; Activity (Caco-2): Non-Toxic; hemolysis at 1 h, 128 ug/ml [24]: 20%; fractional inhibitory concentration index (FICI) (Staphylococcus aureus [25]): 1.25; fractional inhibitory concentration index (FICI) (Staphylococcus aureus [26]): 0.63; fractional inhibitory concentration index (FICI) (Staphylococcus aureus [27]): 0.5; fractional inhibitory concentration index (FICI) (Staphylococcus aureus [28]): 1.06; MBC (Staphylococcus aureus [29]): > 128 µg/mL; Activity (J774): Non-Toxic
